Data on six molecules can be found in ChEMBL document CHEMBL3632558, “Synthesis, antimycobacterial and antibacterial activity of l-[(1R,2S)-2-fluorocyclopropyl]naphthyridone derivatives containing an oxime-functionalized pyrrolidine moiety” (2015).

Molecules are shown by their SMILES. ≈ marks a conversion by molar mass, not a printed value.

What is called MIC90 is the lowest concentration that inhibits either 90% of growth or 90% of the strains tested, depending on the study. Low readings indicate greater potency, high ones weaker potency.

In this assay the test system is Mycobacterium tuberculosis. Description: Antimycobacterial activity against multidrug-resistant Mycobacterium tuberculosis 6133 by alamar blue assay. In kind it is functional. Summed up: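 Microplate Alamar Blue Assay; MIC is the lowest concentration giving ≥90% reduction in fluorescence relative to the mean of replicate bacterium-only controls. MDR strain 6133 is resistant to isoniazid and rifampicin.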
Background: Alamar Blue is a resazurin reagent that responds to reducing activity.
In turn, `NCC1CN(c2nc3c(cc2F)c(=O)c(C(=O)O)cn3[C@@H]2C[C@@H]2F)C/C1=N\OCc1ccc(F)cc1` (stereo partly specified) had an MIC90 of 0.043 µg/mL (≈ 0.0857 µM).
For `NCC1CN(c2nc3c(cc2F)c(=O)c(C(=O)O)cn3[C@@H]2C[C@@H]2F)C/C1=N\OCc1ccccc1` (stereo partly specified) the value was 0.125 µg/mL (≈ 0.259 µM); for `NCC1CN(c2nc3c(cc2F)c(=O)c(C(=O)O)cn3[C@@H]2C[C@@H]2F)C/C1=N\OCc1ccc2c(c1)OCO2` (stereo partly specified), 0.054 µg/mL (≈ 0.102 µM).
For `NNC(=O)c1ccncc1` [ISONIAZID] the value was 4 µg/mL (≈ 29.2 µM).
For `CO[C@H]1/C=C/O[C@@]2(C)Oc3c(C)c(O)c4c(O)c(c(/C=N/N5CCN(C)CC5)c(O)c4c3C2=O)NC(=O)/C(C)=C\C=C\[C@H](C)[C@H](O)[C@@H](C)[C@@H](O)[C@@H](C)[C@H](OC(C)=O)[C@@H]1C` [RIFAMPIN] the value was more than 40 µg/mL.
On to `Cc1ccc(CO/N=C2\CN(c3nc4c(cc3F)c(=O)c(C(=O)O)cn4[C@@H]3C[C@@H]3F)CC2CN)cc1` (stereo partly specified), for which the MIC90 stood at 0.03 µg/mL (≈ 0.0603 µM).
